Values after ≈ are worked out from the molar mass of the structure shown. Active and inactive are the calls of the source. The calls are words filed in the database; no cut-off is given here.
Key:
[1] = molecular target: T1, Ketohexokinase (Homo sapiens) (UniProt P50053); assay: Inhibition of recombinant full length human His-tagged KHK expressed in Escherichia coli BL21(DE3) using at 240 uM by 1D NMR-STD spectroscopic method
T1 sequence (whole entry): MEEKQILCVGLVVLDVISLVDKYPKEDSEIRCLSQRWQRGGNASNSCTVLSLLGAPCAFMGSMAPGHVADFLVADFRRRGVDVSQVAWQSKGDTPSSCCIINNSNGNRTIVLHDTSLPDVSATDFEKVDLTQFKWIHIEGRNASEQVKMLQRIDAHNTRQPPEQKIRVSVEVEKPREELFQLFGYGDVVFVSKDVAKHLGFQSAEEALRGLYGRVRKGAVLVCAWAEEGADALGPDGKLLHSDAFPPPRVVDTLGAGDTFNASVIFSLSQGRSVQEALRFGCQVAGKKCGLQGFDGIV
Procedure, shortened: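 Full-length His-tagged human KHK (tag retained) at 5 μM in 50 mM Tris-d, 100 mM NaCl, 2 mM TCEP-d, 5% glycerol-d, pH 7.5, 298 K. AMP-PMP at 240 μM served as positive control. Saturation-transfer difference NMR used 512 scans and 3 s Gaussian on/off-resonance saturation. Binding was called from positive difference signals, with ligands assigned against each fragment's 1D 1H reference spectrum.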

Ketohexokinase [2] = molecular target: T2, Ketohexokinase (Homo sapiens, UniProt P50053); assay: Binding affinity to full length recombinant human biotin-labeled KHK by SPR assay
T2 sequence (P50053 whole entry): T1 sequence (whole entry)
Procedure, shortened: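 Full-length biotinylated KHK captured on a streptavidin sensor (7000-8000 RU). Run buffer was 50 mM HEPES pH 7.4, 150 mM NaCl, 0.01% P20, 500 µM TCEP, 3% DMSO at 25 °C. Eleven 2-fold concentrations from 300 µM top, stop-flow with 60 s association and ≥120 s dissociation. Data double-referenced and DMSO-corrected; KD by steady-state affinity fit, n=1.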

Ketohexokinase [3] = molecular target: T2, Ketohexokinase; assay: Inhibition of recombinant human N-terminal His-tagged KHK expressed in Escherichia coli BL21(DE3) using fructose as substrate incubated for 30 mins followed by ATP addition measured for 30 mins by pyruvate kinase-lactate dehydrogenase coupled enzyme assay
Procedure, shortened: (§1)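 Thrombin-cleaved (His-tag removed) human or rat KHK at 10 nM, preincubated 30 min at room temperature with compound (11-point series, 2.5% DMSO). Started with 0.2 mM ATP; NADH A340 read kinetically for 30 min. IC50 from nonlinear fit of percent inhibition; mean of replicates.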

Rattus norvegicus [4] = assay: AUClast in rat at 5 mg/kg, po; assay type: ADME, organism-based; parameters: dose 5 mg/kg, route oral, time 0 - last; conditions: in vivo
Cytochrome P450 2C8 = molecular target: T3, Cytochrome P450 2C8 (Homo sapiens, UniProt P10632); assay: Inhibition of human CYP2C8 at 3 uM; assay type: ADME
T3 sequence (P10632 whole entry): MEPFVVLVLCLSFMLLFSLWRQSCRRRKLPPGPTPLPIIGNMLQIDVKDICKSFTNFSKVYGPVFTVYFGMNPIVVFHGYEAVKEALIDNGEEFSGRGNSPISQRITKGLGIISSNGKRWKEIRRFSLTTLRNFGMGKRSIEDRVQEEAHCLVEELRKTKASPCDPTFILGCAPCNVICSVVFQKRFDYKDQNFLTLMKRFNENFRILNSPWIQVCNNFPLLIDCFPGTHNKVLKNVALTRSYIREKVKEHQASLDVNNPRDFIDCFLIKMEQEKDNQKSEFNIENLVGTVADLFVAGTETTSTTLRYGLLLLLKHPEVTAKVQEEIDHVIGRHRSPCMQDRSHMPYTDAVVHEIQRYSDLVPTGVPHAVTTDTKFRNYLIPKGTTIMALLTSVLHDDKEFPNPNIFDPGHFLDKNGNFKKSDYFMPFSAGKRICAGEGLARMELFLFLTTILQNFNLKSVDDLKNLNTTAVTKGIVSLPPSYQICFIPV

Cytochrome P450 1A2 = molecular target: T4, Cytochrome P450 1A2 (Homo sapiens, UniProt P05177); assay: Inhibition of human CYP1A2 at 3 uM; assay type: ADME
T4 sequence (P05177 whole entry): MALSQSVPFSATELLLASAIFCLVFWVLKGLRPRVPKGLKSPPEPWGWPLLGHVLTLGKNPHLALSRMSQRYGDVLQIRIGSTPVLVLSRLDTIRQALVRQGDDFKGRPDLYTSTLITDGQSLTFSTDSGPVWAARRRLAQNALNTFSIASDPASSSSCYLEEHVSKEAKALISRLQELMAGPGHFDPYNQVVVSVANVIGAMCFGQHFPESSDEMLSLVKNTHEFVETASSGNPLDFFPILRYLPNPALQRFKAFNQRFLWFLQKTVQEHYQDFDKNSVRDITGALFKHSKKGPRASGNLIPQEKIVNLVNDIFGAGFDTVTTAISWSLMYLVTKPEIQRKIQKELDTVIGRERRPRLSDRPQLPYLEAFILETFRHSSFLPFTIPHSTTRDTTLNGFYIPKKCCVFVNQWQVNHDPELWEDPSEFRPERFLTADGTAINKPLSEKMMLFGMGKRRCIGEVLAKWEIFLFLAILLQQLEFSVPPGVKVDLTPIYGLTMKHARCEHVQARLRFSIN

Cytochrome P450 2C9 = Cytochrome P450 2C9 (Homo sapiens, UniProt P11712); assay: Inhibition of human CYP2C9 at 3 uM; assay type: ADME
Chain of Cytochrome P450 2C9 (P11712 whole entry): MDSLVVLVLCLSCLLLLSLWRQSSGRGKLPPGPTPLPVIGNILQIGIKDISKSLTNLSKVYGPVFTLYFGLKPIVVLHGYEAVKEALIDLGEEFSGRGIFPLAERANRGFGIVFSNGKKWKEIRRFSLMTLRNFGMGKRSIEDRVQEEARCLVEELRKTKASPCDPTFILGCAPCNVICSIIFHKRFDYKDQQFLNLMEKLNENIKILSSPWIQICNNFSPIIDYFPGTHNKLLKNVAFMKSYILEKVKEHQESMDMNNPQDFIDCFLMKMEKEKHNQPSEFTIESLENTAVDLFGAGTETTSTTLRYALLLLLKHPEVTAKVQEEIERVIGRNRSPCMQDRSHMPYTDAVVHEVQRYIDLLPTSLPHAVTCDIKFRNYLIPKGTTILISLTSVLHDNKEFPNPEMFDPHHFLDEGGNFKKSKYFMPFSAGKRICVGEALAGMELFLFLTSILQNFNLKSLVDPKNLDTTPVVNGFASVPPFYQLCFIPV

Salmonella typhimurium = assay: Genotoxicity in Salmonella typhimurium by Ames test; assay type: toxicity; conditions: salmonella enterica subsp. enterica serovar typhimurium
Cytochrome P450 2C19 = Cytochrome P450 2C19 (Homo sapiens, UniProt P33261); assay: Inhibition of human CYP2C19 at 3 uM; assay type: ADME
Chain of Cytochrome P450 2C19 (P33261 whole entry): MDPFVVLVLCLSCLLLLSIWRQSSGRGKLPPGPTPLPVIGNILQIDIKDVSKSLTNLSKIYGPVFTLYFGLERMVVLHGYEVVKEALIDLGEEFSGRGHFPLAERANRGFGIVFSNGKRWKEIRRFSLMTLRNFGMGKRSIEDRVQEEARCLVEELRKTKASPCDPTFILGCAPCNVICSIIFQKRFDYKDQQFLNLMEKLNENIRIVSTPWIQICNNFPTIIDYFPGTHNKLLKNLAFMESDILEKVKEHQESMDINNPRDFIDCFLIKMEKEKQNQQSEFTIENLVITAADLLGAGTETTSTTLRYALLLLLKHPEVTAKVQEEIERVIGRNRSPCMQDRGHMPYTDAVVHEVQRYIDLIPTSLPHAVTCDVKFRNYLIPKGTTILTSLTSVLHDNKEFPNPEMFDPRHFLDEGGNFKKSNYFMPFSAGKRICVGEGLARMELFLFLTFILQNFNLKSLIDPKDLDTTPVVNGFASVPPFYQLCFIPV

[5] = Fraction unbound in human plasma at 10 uM measured at 2 to 24 hrs by equilibrium dialysis method; assay type: ADME, cell-free
Ketohexokinase [6] = molecular target: T2, Ketohexokinase
[7] = Half life in rat at 1 mg/kg, iv; assay type: ADME, organism-based; conditions: in vivo
Procedure, shortened: (§2)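 Rat PK following a 1 mg/kg intravenous dose; systemic clearance, volume of distribution and effective half-life derived from plasma exposure.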

[8] = Apparent clearance in rat liver microsomes; assay type: ADME, microsome; conditions: read-out: CLH(app)
Rattus norvegicus [9] = assay: In vivo inhibition of KHK-C in po dosed Sprague-Dawley rat assessed as decrease in F1P levels in liver administered for 1 hr followed by bolus fructose administration measured 2 mins after iv infusion by LC/MS analysis; assay type: functional
Procedure, shortened: (§3)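 Male Sprague Dawley rats (~200 g, jugular-cannulated) were fasted 16 h and given oral compound as a 0.5% methylcellulose nano-milled suspension. After 1 h they received an i.v. fructose bolus of 500 mg/kg over 20 s, and were decapitated 2 min later. Liver and kidney F1P was quantified by ion-exchange LC/MS/MS against a 13C-xylitol internal standard. ED50 from a four-parameter fit; n = 7-8.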

Rattus norvegicus [10] = assay: In vivo inhibition of KHK-C in po dosed Sprague-Dawley rat assessed as decrease in F1P levels in kidney administered for 1 hr followed by bolus fructose administration measured 2 mins after iv infusion by LC/MS analysis; assay type: functional; procedure, shortened: as §3
[11] = Thermodynamic solubility of compound at pH 7.4; assay type: physicochemical; conditions: buffer, read-out: Therm_solubility
Procedure, shortened: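 Thermodynamic solubility determined at pH 7.4.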

Rattus norvegicus [12] = assay: In vivo inhibition of fructose metabolism in po dosed Sprague-Dawley rat assessed as increase in plasma fructose level administered for 1 hr followed by oral bolus fructose administration measured after 2 mins by LC/MS analysis; assay type: functional, organism-based
Procedure, shortened: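 Fasted (16 h) non-cannulated male Sprague Dawley rats were dosed orally with compound in a 0.5% methylcellulose nano-milled suspension. One hour later they received 2 g/kg oral fructose. Tail-vein K2EDTA plasma was methanol-extracted with 13C6-fructose internal standard and analysed by HILIC LC-MS/MS; n = 6-8.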

Cytochrome P450 2D6 = Cytochrome P450 2D6 (Homo sapiens, UniProt P10635); assay: Inhibition of human CYP2D6 at 3 uM; assay type: ADME
Chain of Cytochrome P450 2D6 (P10635 whole entry): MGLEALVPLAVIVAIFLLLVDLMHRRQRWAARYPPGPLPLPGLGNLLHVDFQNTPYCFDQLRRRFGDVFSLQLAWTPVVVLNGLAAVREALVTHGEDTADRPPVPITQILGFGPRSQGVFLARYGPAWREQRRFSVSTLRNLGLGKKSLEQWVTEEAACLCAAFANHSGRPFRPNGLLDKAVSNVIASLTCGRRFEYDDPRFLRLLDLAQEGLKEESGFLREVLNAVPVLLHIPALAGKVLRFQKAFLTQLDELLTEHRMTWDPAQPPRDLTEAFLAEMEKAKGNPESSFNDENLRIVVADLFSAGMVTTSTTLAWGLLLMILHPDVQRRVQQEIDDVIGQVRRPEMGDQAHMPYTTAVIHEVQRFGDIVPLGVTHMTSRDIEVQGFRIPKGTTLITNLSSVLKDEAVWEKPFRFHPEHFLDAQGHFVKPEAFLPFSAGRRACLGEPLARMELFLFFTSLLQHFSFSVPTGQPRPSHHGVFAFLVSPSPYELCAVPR

Ketohexokinase [13] = molecular target: T2, Ketohexokinase; remark: listed apart in the source
[14] = Cmax in rat at 5 mg/kg; assay type: ADME, organism-based; parameters: dose 5 mg/kg; conditions: in vivo
HepG2 = assay: Cytotoxicity against human HepG2 cells up to 300 uM after 72 hrs; assay type: cell-based; conditions: hepg2, 72 h
Procedure, shortened: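 HepG2 cells incubated with compound at concentrations up to 300 µM for 72 hours to assess toxicity.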

Rattus norvegicus [15] = assay: Time required for plasma concentration to reach above in vitro rat KHK IC50 in rat at 150 mg/kg, po
Procedure, shortened: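 Rats dosed orally at 150 mg/kg as a nanocrystal suspension (1% polyvinylpyrrolidone / 0.025% sodium lauryl sulfate / 1% pluronic).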

Cytochrome P450 3A4 = Cytochrome P450 3A4 (Homo sapiens, UniProt P08684); assay: Inhibition of human CYP3A4 at 3 uM; assay type: ADME
Chain of Cytochrome P450 3A4 (P08684 whole entry): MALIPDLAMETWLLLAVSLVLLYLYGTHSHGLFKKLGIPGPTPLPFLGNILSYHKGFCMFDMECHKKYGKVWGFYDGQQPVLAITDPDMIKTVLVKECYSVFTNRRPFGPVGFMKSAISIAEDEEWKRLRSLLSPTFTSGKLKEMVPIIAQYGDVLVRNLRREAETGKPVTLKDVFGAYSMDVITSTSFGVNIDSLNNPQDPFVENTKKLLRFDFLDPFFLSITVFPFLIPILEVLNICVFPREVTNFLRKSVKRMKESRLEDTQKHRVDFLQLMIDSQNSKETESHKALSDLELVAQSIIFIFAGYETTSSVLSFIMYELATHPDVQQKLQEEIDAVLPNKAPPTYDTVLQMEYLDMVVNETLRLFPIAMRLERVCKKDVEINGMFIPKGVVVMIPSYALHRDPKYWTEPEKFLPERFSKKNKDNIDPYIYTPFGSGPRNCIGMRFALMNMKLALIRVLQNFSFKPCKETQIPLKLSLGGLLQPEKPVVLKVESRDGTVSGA

Rattus norvegicus [16] = assay: Oral bioavailability in rat at 5 mg/kg; assay type: ADME, organism-based; conditions: in vivo
[17] = Octanol/water partition coefficient, log D of the compound at pH 7.4 by shake-flask method; assay type: physicochemical
Procedure, shortened: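 LogD measured by shake-flask octanol:water partition at pH 7.4.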

[18] = Apparent clearance in human liver microsomes; assay type: ADME, microsome; conditions: read-out: CLH(app)
[19] = Apparent permeability in RRCK cells by LC-MS/MS analysis; assay type: ADME, cell-based, Canis lupus familiaris, MDCKII-LE; conditions: dog, MDCK
[20] = molecular target: Voltage-gated inwardly rectifying potassium channel KCNH2 (Homo sapiens, UniProt Q12809); assay: Inhibition of human ERG
Chain of Voltage-gated inwardly rectifying potassium channel KCNH2 (Q12809 whole entry): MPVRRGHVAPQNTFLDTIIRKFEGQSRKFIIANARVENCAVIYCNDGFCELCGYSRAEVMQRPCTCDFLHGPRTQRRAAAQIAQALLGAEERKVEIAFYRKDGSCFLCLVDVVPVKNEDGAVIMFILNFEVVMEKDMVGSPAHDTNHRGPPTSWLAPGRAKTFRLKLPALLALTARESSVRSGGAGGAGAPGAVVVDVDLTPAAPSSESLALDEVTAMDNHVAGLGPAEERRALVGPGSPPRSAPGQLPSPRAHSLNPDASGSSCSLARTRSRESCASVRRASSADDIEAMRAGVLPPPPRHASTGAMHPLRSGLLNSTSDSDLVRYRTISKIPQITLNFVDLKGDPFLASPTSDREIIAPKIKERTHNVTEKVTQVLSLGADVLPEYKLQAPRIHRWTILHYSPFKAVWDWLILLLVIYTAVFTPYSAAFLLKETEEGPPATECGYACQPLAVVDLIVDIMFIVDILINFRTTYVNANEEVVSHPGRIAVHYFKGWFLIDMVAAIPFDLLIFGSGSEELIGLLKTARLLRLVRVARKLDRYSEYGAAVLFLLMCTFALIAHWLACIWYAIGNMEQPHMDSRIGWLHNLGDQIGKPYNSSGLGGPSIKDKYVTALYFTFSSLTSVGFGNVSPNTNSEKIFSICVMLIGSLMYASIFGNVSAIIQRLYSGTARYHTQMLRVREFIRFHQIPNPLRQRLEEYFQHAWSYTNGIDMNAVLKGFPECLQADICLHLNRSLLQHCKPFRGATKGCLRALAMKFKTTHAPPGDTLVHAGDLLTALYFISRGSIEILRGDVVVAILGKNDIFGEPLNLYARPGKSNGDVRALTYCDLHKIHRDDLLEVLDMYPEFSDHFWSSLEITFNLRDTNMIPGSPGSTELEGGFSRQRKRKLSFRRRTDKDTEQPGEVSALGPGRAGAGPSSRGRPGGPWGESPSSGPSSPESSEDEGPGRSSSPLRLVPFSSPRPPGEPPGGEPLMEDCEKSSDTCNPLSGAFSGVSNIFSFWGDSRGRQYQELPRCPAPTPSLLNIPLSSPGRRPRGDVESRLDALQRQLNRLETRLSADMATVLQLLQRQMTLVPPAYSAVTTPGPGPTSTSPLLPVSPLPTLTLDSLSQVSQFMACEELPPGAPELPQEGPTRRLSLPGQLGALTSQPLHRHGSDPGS

[21] = Volume of distribution in rat at 1 mg/kg, iv; assay type: ADME, organism-based; conditions: in vivo; procedure, shortened: as §2
Ketohexokinase [22] = molecular target: T5, Ketohexokinase (Rattus norvegicus, UniProt Q02974); assay: Inhibition of recombinant rat N-terminal His-tagged KHK expressed in Escherichia coli BL21(DE3) using fructose as substrate incubated for 30 mins followed by ATP addition measured for 30 mins by pyruvate kinase-lactate dehydrogenase coupled enzyme assay; procedure, shortened: as §1
T5 sequence (Q02974 whole entry): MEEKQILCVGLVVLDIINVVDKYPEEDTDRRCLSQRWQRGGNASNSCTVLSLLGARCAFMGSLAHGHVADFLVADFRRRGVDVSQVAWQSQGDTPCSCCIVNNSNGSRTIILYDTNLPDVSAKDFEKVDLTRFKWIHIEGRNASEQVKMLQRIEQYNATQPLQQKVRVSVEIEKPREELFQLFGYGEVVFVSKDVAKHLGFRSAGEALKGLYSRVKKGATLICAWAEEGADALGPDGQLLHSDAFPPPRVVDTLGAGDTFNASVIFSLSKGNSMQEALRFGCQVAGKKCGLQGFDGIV

[23] = Rattus norvegicus, Sprague-Dawley

Oc1nc2ccccc2nc1C(F)(F)F
inhibition [1]: Active
Kd (Ketohexokinase [2]): 44 µM
IC50 (Ketohexokinase [3]; read-out: IC50): 100 µM

C[C@]1(O)CCN(c2nc(N3C[C@H](O)[C@@H](O)C3)cc(C(F)(F)F)c2C#N)C1
AUClast (Rattus norvegicus [4]): 14500 ng·h/mL
inhibition (INH) (Cytochrome P450 2C8): Not Active
inhibition (INH) (Cytochrome P450 1A2): Not Active
inhibition (INH) (Cytochrome P450 2C9): Not Active
Activity (Salmonella typhimurium): Non-Toxic
inhibition (INH) (Cytochrome P450 2C19): Not Active
fraction unbound at 10 µM [5]: 0.13
IC50 (Ketohexokinase [6]): 0.39 µM
half-life [7]: 1.2 h
microsomal CLint [8]: < 8 µL/min/mg
inhibition (Rattus norvegicus [9]): Dose-dependent effect
pED50 (Rattus norvegicus [9]): 1.48
ED50 (Rattus norvegicus [9]; [23]): 30 mg/kg
inhibition (Rattus norvegicus [10]): Dose-dependent effect
pED50 (Rattus norvegicus [10]): 1.2
ED50 (Rattus norvegicus [10]; [23]): 15.7 mg/kg
solubility thermodynamic [11]: 503 µM (≈ 187 µg/mL)
inhibition (Rattus norvegicus [12]): Dose-dependent effect
inhibition (INH) (Cytochrome P450 2D6): Not Active
IC50 (Ketohexokinase [13]): 0.316 µM
Cmax [14]: 2940 ng/mL
Activity (HepG2): Non-Toxic
Time (Rattus norvegicus [15]): 14 h
inhibition (INH) (Cytochrome P450 3A4): Not Active
F (Rattus norvegicus [16]): 45%
logD [17]: 2.2
microsomal CLint [18]: < 8 µL/min/mg
Papp [19]: 3.5 ×10⁻⁶ cm/s
inhibition (INH) [20]: Not Active
Vd [21]: 1.38 L/kg
IC50 (Ketohexokinase [22]; read-out: IC50): 0.34 µM
IC50 (Ketohexokinase [22]; read-out: pIC50 (converted)): 0.501 µM

N#Cc1c(C(F)(F)F)cc(N2CCN(CCO)CC2)nc1N1CCCC(CO)C1 (stereo not drawn)
IC50 (Ketohexokinase [3]; read-out: IC50): 16.8 µM

CCc1cc2nc(C(F)(F)F)c(C#N)c(N3CCC(C)(O)C3)c2[nH]1 (racemic)
logD [17]: 2.8
microsomal CLint [18]: 103 µL/min/mg
IC50 (Ketohexokinase [3]; read-out: IC50): 1.48 µM

Cc1c[nH]c2ncnc(N3CCC[C@@H](CO)C3)c12
inhibition [1]: Active
Kd (Ketohexokinase [2]): 20 µM
IC50 (Ketohexokinase [3]; read-out: IC50): 118 µM
IC50 (Ketohexokinase [3]; read-out: pIC50 (converted)): 120 µM

— ChEMBL document CHEMBL4017511, “Discovery of Fragment-Derived Small Molecules for in Vivo Inhibition of Ketohexokinase (KHK)” (J Med Chem, 2017)
